Test results as given in ChEMBL document CHEMBL3352280, “Modulation of cAMP-specific PDE without emetogenic activity: new sulfide-like PDE7 inhibitors” (J Med Chem, 2014).
Active and inactive are the calls of the source. The rule behind the calls is not given here.

Assays:
[1] = tested on: Astrocyte; test: Inhibition of LPS-induced NO production in rat astrocytes; format: functional, cell-based
[2] = target: T1, 3',5'-cyclic-AMP phosphodiesterase 7B (Homo sapiens, UniProt Q9NP56); test: Inhibition of human recombinant PDE7B assessed as inhibition of hydrolysis of [3H]cAMP at 10 uM after 20 mins by scintillation proximity assay
Outline: (§1)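 Scintillation proximity assay with human recombinant enzyme: PDE7A1 0.02 U, PDE3A 0.02 U, PDE7B 0.5 U, PDE8A 0.5 U. Enzyme incubated with 5 nCi [3H]cAMP and inhibitor in kit buffer for 20 min at 30 °C. SPA beads added and shaken 1 h at room temperature, settled 30 min, radioactivity counted.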

[3] = target: cGMP-inhibited 3',5'-cyclic phosphodiesterase 3A (Homo sapiens) (UniProt Q14432); test: Inhibition of human recombinant PDE3A assessed as inhibition of hydrolysis of [3H]cAMP at 10 uM after 20 mins by scintillation proximity assay; outline: as §1
[4] = tested on: SH-SY5Y; test: Cytoprotective activity against 6-OHDA-induced death of human SH-SY5Y cells pretreated for 1 hr at 10 uM measured 16 hrs post 6-OHDA challenge by MTT assay; format: functional, cell-based
Outline: (§2)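 Human neuroblastoma SH-SY5Y grown in F12/EMEM with 2 mM glutamine, 1% nonessential amino acids and 15% FBS at 37 °C, 5% CO2. Semiconfluent cells pretreated 1 h with compound, then 6-OHDA (35 μM) added for 16 h. Viability by MTT (0.5 mg/mL, 4 h), SDS/HCl solubilisation, absorbance 595 nm. Mean ± SD of three experiments.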

[5] = target: T2, 3',5'-cyclic-AMP phosphodiesterase 4D (Homo sapiens, UniProt Q08499); test: Inhibition of human recombinant PDE4D3 assessed at 10 uM after 60 mins by IMAP fluorescence polarization assay
[6] = tested on: Microglia; test: Inhibition of LPS-induced NO production in rat microglia treated for 1 hr at 10 uM before LPS challenge measured after 24 hrs by Griess assay; format: functional
Outline: (§3)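 After 2 days, cells were pretreated with compound (10 μM), then LPS (10 μg/mL) was added for 24 h. Nitrite in the supernatant was measured by Griess reagent (15 min, room temperature, absorbance 492/540 nm). Mean ± SD of three experiments.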

[7] = target: T3, High affinity 3',5'-cyclic-AMP phosphodiesterase 7A (Homo sapiens, UniProt Q13946); test: Inhibition of human recombinant PDE7A1 assessed as inhibition of hydrolysis of [3H]cAMP at 10 uM after 20 mins by scintillation proximity assay; outline: as §1
[8] = target: T3, High affinity 3',5'-cyclic-AMP phosphodiesterase 7A; test: Inhibition of human recombinant PDE7A1 assessed as inhibition of hydrolysis of [3H]cAMP after 20 mins by scintillation proximity assay; outline: as §1
[9] = target: T4, 3',5'-cyclic-AMP phosphodiesterase 4B (Homo sapiens, UniProt Q07343); test: Inhibition of human recombinant PDE4B2 assessed at 10 uM after 60 mins by IMAP fluorescence polarization assay
[10] = tested on: Astrocyte; test: Inhibition of LPS-induced NO production in rat astrocytes treated for 1 hr at 10 uM before LPS challenge measured after 24 hrs by Griess assay; format: functional, cell-based; outline: as §3
[11] = tested on: Mus musculus; test: Emetogenic potential in surrogate emesis CD1 mouse model assessed as effect on xyclacine/ketamine-induced loss of righting reflex at 1 mg/kg, sc; conditions: in vivo
[12] = tested on: Mus musculus; test: Emetogenic potential in surrogate emesis CD1 mouse model assessed as effect on xyclacine/ketamine-induced loss of righting reflex at 1 mg/kg, sc; format: ADME, organism-based; design: dose 1 mg/kg, route subcutaneous; conditions: in vivo
Outline: (§4)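 Male CD1 mice (25–30 g) anesthetized ip with xylazine 10 mg/kg plus ketamine 100 mg/kg. Test agent or vehicle given sc 15 min later in 60% PEG/saline (0.1 mL/10 g). Duration of anesthesia is timed to return of righting reflex. Mean ± SEM, n = 10–19 per group, ANOVA with Dunnett post hoc test.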

[13] = tested on: Mus musculus; test: Emetogenic potential in surrogate emesis CD1 mouse model assessed as effect on xyclacine/ketamine-induced loss of righting reflex at 5 mg/kg, sc; format: ADME, organism-based; design: dose 5 mg/kg, route subcutaneous; conditions: in vivo; outline: as §4
[14] = target: High affinity cAMP-specific and IBMX-insensitive 3',5'-cyclic phosphodiesterase 8A (Homo sapiens) (UniProt O60658); test: Inhibition of PDE8A (unknown origin) at 10 uM; outline: as §1
[15] = target: cGMP-specific 3',5'-cyclic phosphodiesterase (Homo sapiens) (UniProt O76074); test: Inhibition of human recombinant PDE5A assessed at 10 uM after 60 mins by IMAP fluorescence polarization assay
Outline: (§5)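 Fluorescence polarization IMAP assay. PDE1 at 2 U and PDE9 at 0.05 U, incubated with 1 nM fluorescein-cAMP (or fluorescein-cGMP for PDE5) plus inhibitor for 60 min at ambient temperature. Stopped with IMAP binding reagent, stood 1 h, FP ratio read. IC50 from a sigmoidal fit of FP versus log concentration. Means ± SD of two experiments with duplicates.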

[16] = tested on: SH-SY5Y; test: Cytoprotective activity against 6-OHDA-induced death of human SH-SY5Y cells pretreated for 1 hr at 30 uM measured 16 hrs post 6-OHDA challenge by MTT assay; format: functional, cell-based; conditions: 10 uM, in the assay text read “10 uM” for “30 uM”; outline: as §2
[17] = target: High affinity cGMP-specific 3',5'-cyclic phosphodiesterase 9A (Homo sapiens) (UniProt O76083); test: Inhibition of human recombinant PDE9A assessed at 10 uM after 60 mins by IMAP fluorescence polarization assay; outline: as §5
[18] = target: T1, 3',5'-cyclic-AMP phosphodiesterase 7B; test: Inhibition of human recombinant PDE7B assessed as inhibition of hydrolysis of [3H]cAMP after 20 mins by scintillation proximity assay; outline: as §1
[19] = target: Dual specificity calcium/calmodulin-dependent 3',5'-cyclic nucleotide phosphodiesterase 1A (Homo sapiens) (UniProt P54750); test: Inhibition of human recombinant PDE1A assessed at 10 uM after 60 mins by IMAP fluorescence polarization assay; outline: as §5
[20] = tested on: Mus musculus; test: Emetogenic potential in surrogate emesis CD1 mouse model assessed as effect on xyclacine/ketamine-induced loss of righting reflex at 2.5 to 10 mg/kg, sc; format: ADME, organism-based; design: dose 2.5-10 mg/kg, route subcutaneous; conditions: in vivo; outline: as §4
[21] = target: Phosphodiesterase 7 (Homo sapiens, UniProt Q13946+Q9NP56); test: Inhibition of PDE7 in human SH-SY5Y cells assessed as increase in CREB phosphorylation at 10 uM by Western blot analysis
[22] = target: cAMP and cAMP-inhibited cGMP 3',5'-cyclic phosphodiesterase 10A (Homo sapiens) (UniProt Q9Y233); test: Inhibition of human recombinant PDE10A assessed at 10 uM after 20 mins by scintillation proximity assay
[23] = target: T2, 3',5'-cyclic-AMP phosphodiesterase 4D; test: Inhibition of human recombinant PDE4D3 assessed after 60 mins by IMAP fluorescence polarization assay
[24] = target: T4, 3',5'-cyclic-AMP phosphodiesterase 4B; test: Inhibition of human recombinant PDE4B2 assessed after 60 mins by IMAP fluorescence polarization assay

Sequence of cGMP-inhibited 3',5'-cyclic phosphodiesterase 3A (Homo sapiens) (Q14432 whole entry): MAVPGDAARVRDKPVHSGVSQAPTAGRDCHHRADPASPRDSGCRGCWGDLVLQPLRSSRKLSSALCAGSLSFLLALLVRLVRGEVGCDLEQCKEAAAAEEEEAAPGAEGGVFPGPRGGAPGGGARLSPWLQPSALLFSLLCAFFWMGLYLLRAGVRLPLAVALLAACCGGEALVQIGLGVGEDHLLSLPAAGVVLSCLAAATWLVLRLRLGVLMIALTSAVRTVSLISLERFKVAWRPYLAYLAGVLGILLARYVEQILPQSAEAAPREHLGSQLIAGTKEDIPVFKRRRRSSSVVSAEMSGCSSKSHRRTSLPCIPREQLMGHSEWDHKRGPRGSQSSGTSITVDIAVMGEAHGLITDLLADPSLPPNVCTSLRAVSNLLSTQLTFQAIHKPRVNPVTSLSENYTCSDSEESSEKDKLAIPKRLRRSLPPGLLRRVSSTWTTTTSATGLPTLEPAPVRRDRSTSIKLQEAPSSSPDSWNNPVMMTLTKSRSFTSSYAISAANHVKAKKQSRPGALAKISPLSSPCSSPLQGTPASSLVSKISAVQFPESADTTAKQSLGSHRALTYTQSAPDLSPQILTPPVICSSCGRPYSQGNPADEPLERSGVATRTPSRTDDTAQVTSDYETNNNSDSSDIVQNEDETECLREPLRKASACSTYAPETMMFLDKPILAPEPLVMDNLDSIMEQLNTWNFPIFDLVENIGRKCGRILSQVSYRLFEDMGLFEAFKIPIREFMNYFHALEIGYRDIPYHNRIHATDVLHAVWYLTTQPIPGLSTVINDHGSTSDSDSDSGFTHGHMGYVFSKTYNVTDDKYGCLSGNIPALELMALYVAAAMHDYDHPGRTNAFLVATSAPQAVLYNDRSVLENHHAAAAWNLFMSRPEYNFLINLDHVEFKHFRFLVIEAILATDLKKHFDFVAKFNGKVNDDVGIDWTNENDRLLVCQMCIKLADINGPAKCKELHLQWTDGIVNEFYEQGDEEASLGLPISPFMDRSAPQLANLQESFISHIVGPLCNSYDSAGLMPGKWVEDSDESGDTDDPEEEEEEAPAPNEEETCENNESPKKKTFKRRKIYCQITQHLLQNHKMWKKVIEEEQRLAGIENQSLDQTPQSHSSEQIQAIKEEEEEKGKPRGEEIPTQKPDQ
T2 sequence (Q08499 whole entry): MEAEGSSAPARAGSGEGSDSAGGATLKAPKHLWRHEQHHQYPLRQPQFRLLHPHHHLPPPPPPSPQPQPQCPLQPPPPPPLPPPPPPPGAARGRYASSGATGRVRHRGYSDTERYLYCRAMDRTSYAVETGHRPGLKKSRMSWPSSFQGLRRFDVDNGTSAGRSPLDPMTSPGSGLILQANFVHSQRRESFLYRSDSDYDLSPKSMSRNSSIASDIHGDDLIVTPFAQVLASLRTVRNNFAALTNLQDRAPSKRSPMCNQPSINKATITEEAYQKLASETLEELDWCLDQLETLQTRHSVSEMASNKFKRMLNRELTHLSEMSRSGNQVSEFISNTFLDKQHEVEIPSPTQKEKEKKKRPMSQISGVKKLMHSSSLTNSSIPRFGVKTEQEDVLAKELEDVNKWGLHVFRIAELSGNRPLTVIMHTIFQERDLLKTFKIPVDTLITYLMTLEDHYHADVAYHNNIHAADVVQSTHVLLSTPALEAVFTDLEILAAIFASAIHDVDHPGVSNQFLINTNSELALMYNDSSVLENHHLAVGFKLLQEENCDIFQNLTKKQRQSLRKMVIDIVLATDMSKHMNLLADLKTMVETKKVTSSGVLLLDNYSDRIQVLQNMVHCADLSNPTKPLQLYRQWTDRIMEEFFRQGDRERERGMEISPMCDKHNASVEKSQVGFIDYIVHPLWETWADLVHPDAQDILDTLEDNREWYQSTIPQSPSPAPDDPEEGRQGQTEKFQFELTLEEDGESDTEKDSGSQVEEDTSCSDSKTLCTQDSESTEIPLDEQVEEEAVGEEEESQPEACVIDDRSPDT
T3 sequence (Q13946 whole entry): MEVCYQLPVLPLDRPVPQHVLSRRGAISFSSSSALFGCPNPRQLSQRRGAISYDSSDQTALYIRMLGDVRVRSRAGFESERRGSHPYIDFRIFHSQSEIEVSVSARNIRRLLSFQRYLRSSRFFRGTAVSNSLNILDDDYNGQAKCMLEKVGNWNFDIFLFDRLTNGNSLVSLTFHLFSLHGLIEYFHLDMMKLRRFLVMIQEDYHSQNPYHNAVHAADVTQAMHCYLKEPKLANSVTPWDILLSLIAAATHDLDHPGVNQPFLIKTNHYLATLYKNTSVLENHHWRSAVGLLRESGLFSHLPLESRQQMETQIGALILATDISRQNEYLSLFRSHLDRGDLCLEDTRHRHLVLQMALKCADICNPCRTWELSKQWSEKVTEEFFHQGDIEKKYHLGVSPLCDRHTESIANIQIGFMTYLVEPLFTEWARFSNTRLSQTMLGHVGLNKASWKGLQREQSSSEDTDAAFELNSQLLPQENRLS
T4 sequence (Q07343 whole entry): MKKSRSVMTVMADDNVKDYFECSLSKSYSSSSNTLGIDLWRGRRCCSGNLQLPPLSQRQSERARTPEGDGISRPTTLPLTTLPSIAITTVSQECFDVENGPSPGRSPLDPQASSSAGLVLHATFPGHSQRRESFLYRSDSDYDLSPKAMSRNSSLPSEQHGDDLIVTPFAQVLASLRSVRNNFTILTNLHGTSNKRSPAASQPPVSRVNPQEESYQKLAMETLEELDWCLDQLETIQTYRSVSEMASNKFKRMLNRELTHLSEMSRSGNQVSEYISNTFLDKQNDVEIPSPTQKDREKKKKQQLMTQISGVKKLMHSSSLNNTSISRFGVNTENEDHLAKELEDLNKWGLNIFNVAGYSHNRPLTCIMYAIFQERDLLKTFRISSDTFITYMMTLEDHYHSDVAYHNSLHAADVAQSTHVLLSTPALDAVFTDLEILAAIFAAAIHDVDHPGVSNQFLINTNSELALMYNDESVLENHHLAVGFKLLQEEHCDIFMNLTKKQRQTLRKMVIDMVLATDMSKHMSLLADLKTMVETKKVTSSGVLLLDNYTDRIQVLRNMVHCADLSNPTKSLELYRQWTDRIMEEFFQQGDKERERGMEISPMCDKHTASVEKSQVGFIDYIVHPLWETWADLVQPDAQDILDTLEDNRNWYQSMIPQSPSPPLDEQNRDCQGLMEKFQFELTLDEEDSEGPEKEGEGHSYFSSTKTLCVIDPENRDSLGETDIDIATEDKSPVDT
T1 sequence (Q9NP56 whole entry): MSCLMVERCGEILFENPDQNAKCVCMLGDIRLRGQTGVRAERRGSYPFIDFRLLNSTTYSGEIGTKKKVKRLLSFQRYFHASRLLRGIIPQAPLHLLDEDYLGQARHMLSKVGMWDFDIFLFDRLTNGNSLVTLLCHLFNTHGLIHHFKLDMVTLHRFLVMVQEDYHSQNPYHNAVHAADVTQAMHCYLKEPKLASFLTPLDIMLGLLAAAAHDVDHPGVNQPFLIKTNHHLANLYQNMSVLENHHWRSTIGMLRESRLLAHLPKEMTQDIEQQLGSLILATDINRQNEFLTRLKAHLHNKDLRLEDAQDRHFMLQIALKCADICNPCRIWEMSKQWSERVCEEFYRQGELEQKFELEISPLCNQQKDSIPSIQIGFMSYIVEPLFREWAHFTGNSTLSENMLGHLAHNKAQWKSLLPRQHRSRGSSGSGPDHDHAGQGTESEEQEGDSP
Sequence of High affinity cGMP-specific 3',5'-cyclic phosphodiesterase 9A (Homo sapiens) (O76083 whole entry): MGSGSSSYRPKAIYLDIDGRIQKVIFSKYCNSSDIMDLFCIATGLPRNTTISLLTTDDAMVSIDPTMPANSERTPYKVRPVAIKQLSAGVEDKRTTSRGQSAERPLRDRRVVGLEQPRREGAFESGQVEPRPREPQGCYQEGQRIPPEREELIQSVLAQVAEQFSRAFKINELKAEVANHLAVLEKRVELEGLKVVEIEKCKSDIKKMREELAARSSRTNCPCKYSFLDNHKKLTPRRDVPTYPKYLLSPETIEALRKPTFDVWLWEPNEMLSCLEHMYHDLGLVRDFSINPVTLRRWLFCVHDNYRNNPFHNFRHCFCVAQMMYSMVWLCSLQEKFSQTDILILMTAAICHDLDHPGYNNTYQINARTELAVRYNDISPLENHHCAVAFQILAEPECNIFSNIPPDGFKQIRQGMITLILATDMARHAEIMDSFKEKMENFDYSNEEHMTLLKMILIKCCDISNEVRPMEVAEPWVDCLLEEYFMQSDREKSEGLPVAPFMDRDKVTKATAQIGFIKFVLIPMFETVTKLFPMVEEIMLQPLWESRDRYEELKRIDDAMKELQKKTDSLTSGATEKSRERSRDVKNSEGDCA
Sequence of Phosphodiesterase 7 (Q13946 whole entry, looked up): as the sequence (Q13946 whole entry) above
Sequence of Phosphodiesterase 7 (Q9NP56 whole entry, looked up): as the sequence (Q9NP56 whole entry) above
Sequence of Dual specificity calcium/calmodulin-dependent 3',5'-cyclic nucleotide phosphodiesterase 1A (Homo sapiens) (P54750 whole entry): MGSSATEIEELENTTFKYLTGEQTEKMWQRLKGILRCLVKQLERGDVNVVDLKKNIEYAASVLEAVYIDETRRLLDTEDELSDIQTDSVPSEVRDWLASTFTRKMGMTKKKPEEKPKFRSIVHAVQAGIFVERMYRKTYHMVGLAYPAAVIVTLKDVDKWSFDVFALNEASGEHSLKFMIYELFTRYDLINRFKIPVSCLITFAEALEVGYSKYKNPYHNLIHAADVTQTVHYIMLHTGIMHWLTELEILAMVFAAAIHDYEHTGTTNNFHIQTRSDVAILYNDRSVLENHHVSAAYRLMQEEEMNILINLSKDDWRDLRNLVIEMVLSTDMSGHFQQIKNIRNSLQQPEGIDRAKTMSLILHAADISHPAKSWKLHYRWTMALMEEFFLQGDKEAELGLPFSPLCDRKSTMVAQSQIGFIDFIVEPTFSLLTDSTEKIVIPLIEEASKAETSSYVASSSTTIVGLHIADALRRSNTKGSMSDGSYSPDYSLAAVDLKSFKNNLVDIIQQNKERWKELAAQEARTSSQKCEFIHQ

| inhibition [2] [%] | inhibition [3] [%] | inhibition [5] [%] | inhibition [7] [%] | IC50 [8] [nM] | inhibition [9] [%] | inhibition [14] [%] | inhibition [15] [%] | inhibition [17] [%] | IC50 [18] [nM] | inhibition [19] [%] | Activity [21] | inhibition [22] [%] | Compound | Activity [4] | inhibition [6] | inhibition [10] | Activity [12] | other results |
| --- | --- | --- | --- | --- | --- | --- | --- | --- | --- | --- | --- | --- | --- | --- | --- | --- | --- | --- |
| 82 | 37 | 7 | 81 | 370 | 4 | 1.2 | 28 | 7 | 3000 | 36 | inactive | 57.5 | Nc1ccc(Sc2ccc(Cl)cc2[N+](=O)[O-])cc1 | Active | Active | Active |  | Activity [16]: Active; Activity [20]: Non-toxic |
| 94 | 27 | 65 | 85 | 180 | 69 | 2.4 | 21 | 1 | 600 | 39 | inactive | 29.4 | O=[N+]([O-])c1ccc(Sc2ccncc2)c(Cl)c1 | Active | Active | Active |  | IC50 [23]: 7300 nM; IC50 [24]: 6600 nM |

The remaining lines, values behind:

| Compound | inhibition [2] [%] | inhibition [3] [%] | inhibition [5] [%] | inhibition [7] [%] | IC50 [8] [nM] | inhibition [9] [%] | inhibition [14] [%] | inhibition [15] [%] | inhibition [17] [%] | IC50 [18] [nM] | inhibition [19] [%] | Activity [21] | inhibition [22] [%] | Activity [4] | inhibition [6] | inhibition [10] | Activity [12] | other results |
| --- | --- | --- | --- | --- | --- | --- | --- | --- | --- | --- | --- | --- | --- | --- | --- | --- | --- | --- |
| O=[N+]([O-])c1ccc(Sc2ccccn2)c(Cl)c1 | 39 | 44 | 24 | 69 | 1290 | 35 |  |  |  |  |  |  |  | Active | Active | Active |  | inhibition [1]: Active |
| COc1ccc(C2CNC(=O)C2)cc1OC1CCCC1 (configuration not stated) [ROLIPRAM] |  | 9.42 |  | 3.1 |  |  |  |  |  |  |  |  |  |  |  |  | Toxic | Activity [11]: Toxic |
| O=C(Nc1c(Cl)cncc1Cl)c1ccc(OC(F)F)c(OCC2CC2)c1 [ROFLUMILAST] |  |  |  |  |  |  |  |  |  |  |  |  |  |  |  |  | Toxic | Activity [13]: Toxic |
